RAM network inh – blocks the yeast RAM network; S. cerevisiae dse1pr::URA3 reporter, 5-FOA growth OD615, 2 d; analog-sensitive cbk1-as2 kinase mutant strain; inhibition, % at 50 µM; 190,000 tested, 1.8% active; AID 868;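 active = inhibition above a set limit, 3 SD over mean compound inhibition, cut at about 8.4% in these data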;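 also: inhibition rescues growth on 5-FOA so higher OD means more RAM inhibition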
Insulin prom inh – TRM-6 insulin promoter activity inhibition | TRM-6 cells, insulin promoter-eGFP reporter, imaging; reporter expression induced with tamoxifen | inhibition, % at 2 µM | 130,000 tested, 0.9% active | AID 1273;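 active = inhibition above the mean plus 3 SD, with well images judged a real hit on visual review, cut at about 60% in these data, passing the limit was not always enough; inconclusive = inhibition over the cutoff but images rejected on review; inactive = inhibition not above the cutoff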
HMGR II inh – inhibitors of class II HMG-CoA reductase from Enterococcus faecalis | purified E. faecalis HMGR, NADPH absorbance 340 nm kinetic | 190,000 tested, 0.41% active | inhibition, % at 10 µM;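 active = inhibition above a set limit, the median over all tested compounds plus 3 SD, cut at about 9.5% in these data; inconclusive = no clear call, values can overlap the other calls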;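 also: enzyme runs in reverse so mevalonate oxidation gives rising NADPH absorbance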
BB579 growth dn – reduces growth of yeast BB579 in restrictive medium | inhibition, % at 10 µM | S. cerevisiae BB579 growth, OD615, 48 h | AID 804 | 140,000 tested, 0.51% active;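 active = inhibition above a set limit, 3 SD over the mean compound inhibition, cut at about 44% in these data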
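System: Saccharomyces cerevisiae DeaD strain BB579, replicative lifespan model yeast. Buffer or medium: restrictive glucose-based CSMM-D medium. Doses: one dose, 10 µM compound with 0.25% DMSO. Timing: 4 h preincubation and 48 h exposure at 30 °C. Detection: turbidity as optical density at 615 nm. Benchmarks: amphotericin B 10 µg/mL, positive.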
Yeast life ext – extends the lifespan of yeast. AID 775. inhibition of the nicotinamide effect, % at 10 µM. 130,000 tested, 0.68% active. S. cerevisiae growth with nicotinamide, OD615; deaD strain in restrictive glucose medium;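 active = inhibition above a set limit, placed 3 SD over the median of all compounds, cut at about 26% in these data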
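Measured by: optical density (absorbance) at 615 nm; System: modified budding yeast, DeaD strain; Medium: restrictive CSMM-D dextrose medium; Timing: 4 h preincubation then 48 h treatment at 30 °C.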
Hits are given with their value; i = inactive; ? = inconclusive; nt = not tested or not shown. An excerpt weighted towards active compounds, which were near 3.7% of everything screened.

SMILES	RAM network inh	Insulin prom inh	HMGR II inh	BB579 growth dn	Yeast life ext
COc1ccc(Nc2nnc(Cc3ccccc3)c(=O)[nH]2)c(OC)c1	i	86	i	i	i
Cc1nn(CC2CC2)c(=O)n1-c1ccc(Oc2ccccc2)cc1	i	nt	i	nt	nt
Cc1ccc(C(=O)Nc2ccccc2Oc2ccccc2)cc1[N+](=O)[O-]	11	i	i	i	i
CCOc1ccccc1NC(=O)C(OC(=O)c1ccccc1O)c1ccccc1 (stereo not given)	8.9	i	i	i	i
CCC(=O)N1CCN(CCN=CC2=C(O)CC(c3cccs3)CC2=O)CC1 (stereo not given)	i	i	i	i	53
Cc1nccn1-c1ccc(C(F)(F)F)cc1[N+](=O)[O-]	i	73	i	nt	nt
COC(=O)COc1cccc(NC(=O)c2cccc(C)c2)c1	i	i	i	nt	nt
COc1ccc(C(=O)N/C(=C\c2cccc3ccccc23)C(=O)NCCc2c[nH]c3ccccc23)cc1OC	8.8	i	i	i	i
CCOc1cc(/C=N/Nc2ccccc2Cl)ccc1OCC(=O)O	i	nt	i	96.0	i
COc1ccc(CNC(=O)COC(=O)Cc2ccc(Cl)cc2Cl)cc1	11	nt	i	i	i
C/C(N)=C(/C#N)C(=O)CSc1nc2scc(-c3ccccc3)c2c(=O)n1C	9.6	i	i	nt	nt
Cc1cccc(-c2noc(CN(C(=O)CCc3ccccc3)C(C)C)n2)c1	i	i	i	i	i
C=C(C)CNC(=S)N/N=C/c1c(F)cccc1F	i	nt	i	nt	nt
COc1ccccc1N=c1oc2c(OC)cccc2cc1C(=O)NCc1ccco1	i	nt	i	i	i
C=CCOc1ccc(CNc2ccc3[nH]c(=O)[nH]c3c2)cc1	i	i	i	nt	nt
Cc1cc(O)cc2c1C(c1ccc(F)cc1)CC1(CC(C)(C)NC(=S)N1)O2 (stereo not given)	i	nt	i	nt	nt
Cc1ccc(S(=O)(=O)CCC(=O)Nc2ccc(F)cc2)cc1	i	nt	i	nt	nt
COc1cc(CN2CCCC(CO)(Cc3ccccc3C)C2)cc2c1OCO2 (stereo not given)	i	nt	i	nt	nt
COc1cccc(C2CC(c3cccs3)=NN2C(=O)CSc2nc3c(cnn3-c3ccc(F)cc3)c(=O)[nH]2)c1OC (stereo not given)	11	i	i	i	i
CCOc1cc(CNC(C)C)c(Cl)cc1OCC(=O)NCCc1ccccc1	i	i	i	i	i
CCOC(=O)c1cnc(SCC(=O)OC)nc1N	i	i	i	nt	nt
C=CCSc1ncc(C(=O)OCC)c(N)n1	i	100	i	nt	nt
CCOc1ccccc1NC(=O)C(OC(=O)c1ccccc1)c1ccccc1 (stereo not given)	i	nt	i	i	i
CCOc1ccccc1C(=O)Nc1ccccc1-c1ccccc1	9.6	i	i	i	i
COc1ccc(OC)c2c1sc(=NC(=O)c1cccc(N3C(=O)CCC3=O)c1)n2C	i	nt	i	i	i
SMILES	RAM network inh	Insulin prom inh	HMGR II inh	BB579 growth dn	Yeast life ext
O=C(NN=C1CCCCCCCCCCC1)c1ccccc1F	i	i	i	i	i
CCOC(=O)C1=Nc2ccccc2C1=[N+]=[N-]	i	nt	i	100	i
Cc1ccccc1NC(=O)c1ccc(Cl)c(NC(=O)c2ccncc2)c1	i	i	i	i	i
COc1ccccc1-c1cc(C(F)(F)F)nc(S(=O)(=O)CCCC(=O)Nc2cccnc2Cl)n1	i	73	i	nt	nt
Cc1cc(=O)oc2cc(OCC(=O)OCC(=O)Nc3ccccc3C(C)C)ccc12	i	60	i	i	i
Cc1cc(C)c(NC(=O)COC(=O)c2cccc3c2C(=O)c2ccccc2C3=O)c(C)c1	i	i	i	i	i
CC1(C)CC(=O)C2=C(C1)OC1=C(C(=O)CC(C)(C)C1)C2c1ccc(O)cc1O	i	i	i	i	42
CCCN(CCC)C(=O)CSc1nc2ccccc2c(=O)n1CC1COc2ccccc2O1 (stereo not given)	9.0	i	i	i	i
COCCCn1c(=O)/c(=C\c2ccccc2OC(F)F)s/c1=C(/C#N)C(=O)N1CCOCC1	9.1	nt	i	nt	nt
O=C(CSc1n[nH]c(=O)[nH]c1=O)c1ccccc1	i	i	i	i	i
O=C(CN1C(=O)COc2ccccc21)Nc1ccc2c(c1)OCCO2	i	i	i	i	54
Nc1ncnc2c1C1(CCCCC1)Cc1ccccc1-2	i	i	i	i	i
CCOC(=O)Cn1c(=O)cc(C)c2cccc(C)c21	i	nt	i	nt	nt
CCCCC(CC)CNC(=O)CC1Nc2c3ccccc3nc(=S)n2C1=O (stereo not given)	i	nt	i	nt	nt
CCC(C)NC(=O)CCn1c(-c2ccc(F)cc2)cc(C(C)=O)c1C (stereo not given)	i	i	9.7	nt	nt
CCN(CC)S(=O)(=O)c1cc(C(=O)Oc2cccc(-c3cnc4ccccc4n3)c2)ccc1OC	i	nt	i	i	i
CC(C)NC(=O)CC(c1ccccc1)c1cc(Br)ccc1O (stereo not given)	i	i	i	i	i
N#Cc1c(SCC(=O)O)nc(N2CCCCC2)c2c1CCCC2	i	i	i	i	i
CCSc1ncc(/C=N/Nc2ccc(Cl)cc2)n1C	i	i	i	95	i
CCOc1ccc(S(=O)(=O)n2cc(-c3ccccc3)c(N)n2)cc1	i	i	i	i	i
COc1ccc(C(=O)N/C(=C\c2cn(S(=O)(=O)N(C)C)c3ccccc23)C(=O)NC(C)C)cc1	9.3	nt	i	nt	nt
O=C(Nc1cccnc1)c1ccc(COc2cc(Cl)ccc2Cl)o1	i	i	i	i	i
COc1ccccc1NC(=O)CN1CCN(c2ccccc2)CC1	i	nt	i	nt	nt
CCCCN(CCCC)C(=S)N/N=C/c1c(C)[nH]n(-c2ccccc2)c1=O	i	nt	i	78	i
O=C(CSc1nnc(SCc2cccc3ccccc23)s1)c1ccc2c(c1)OCO2	8.8	i	i	i	i
SMILES	RAM network inh	Insulin prom inh	HMGR II inh	BB579 growth dn	Yeast life ext
Cc1cc(=O)[nH]c(-n2nc(C)cc2C)n1	i	nt	i	81	i
Cc1cc(C(=O)CCl)c(C)n1CCc1ccc(F)cc1	i	100	i	nt	nt
Cc1[nH]n(-c2ccccc2)c(=O)c1/C=N/Nc1nncc(-c2ccccc2)n1	i	i	i	98	i
O=C(Cn1nc(-c2ccccc2)ccc1=O)NCC1COCCO1 (stereo not given)	i	100	i	i	i
CC1(C)CC(=O)c2cnc3c(C#N)cnn3c2C1	i	i	i	nt	nt
O=C(COc1ccccc1)NCCSCc1ccc(Cl)cc1	9.9	i	i	i	i
O=C(c1ccc([N+](=O)[O-])cc1)N1CCN(Cc2ccccc2[N+](=O)[O-])CC1	i	nt	i	nt	nt
CC1CCCC(NC(=O)COC(=O)CCc2ccccc2)C1C (stereo not given)	i	i	i	nt	nt
Cn1cc([N+](=O)[O-])c(C(=O)Nc2ccc(C(=O)N3CCCCC3)cc2)n1	i	i	i	i	i
O=C(Nc1ccc(F)cc1F)c1ccc(COc2c(F)c(F)cc(F)c2F)o1	8.6	i	i	i	i
COc1ccc(OC)c(NC(=O)Nc2cc(C(=O)O)ccc2C)c1	i	nt	i	nt	nt

Screens: PubChem BioAssay, several laboratories
